Assay outcomes (PubChem BioAssay)
Cl transport mod: modulates chloride dependent transport by human KCC2. B-score of Tl+ flux slope (higher = more flux/activation; lower = inhibition) at 10 µM. KCC2 cells, thallium flux FluoZin-2 fluorescence. Q9H2X9. actives 2.2% (n = 190,000). AID 1456;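 active = thallium flux slope and its plate-corrected score both differing from the plate sample mean at a set confidence after two filtering rounds, in either direction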;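 note: slope of fluorescence scaled to starting intensity during 10 to 20 s after thallium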
ROMK primary: modulates human ROMK potassium channel activity; P48048; Tet-inducible ROMK, thallium flux fluorescence; actives lie on both sides; B-score at 10 µM; actives 2% (n = 130,000); AID 1918;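 active = signal ratio slope over the read window, or its plate-corrected B-score, at least 3 SD from the plate mean, either direction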;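 note: B-score of the F/F0 ratio slope over 7 to 12 s after thallium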
Rad51 HR inh: blocks human Rad51 in homologous recombination | Q06609 | AID 1385 | hRad51 DNA strand exchange, fluorescence dequenching | inhibition, % at 10 µM | actives 0.085% (n = 200,000);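 active = inhibition above 40% at the single screening dose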;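 note: 0% = DMSO control wells and 100% = blanks with heterologous ssDNA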
Target sequence (Q06609 whole entry, looked up): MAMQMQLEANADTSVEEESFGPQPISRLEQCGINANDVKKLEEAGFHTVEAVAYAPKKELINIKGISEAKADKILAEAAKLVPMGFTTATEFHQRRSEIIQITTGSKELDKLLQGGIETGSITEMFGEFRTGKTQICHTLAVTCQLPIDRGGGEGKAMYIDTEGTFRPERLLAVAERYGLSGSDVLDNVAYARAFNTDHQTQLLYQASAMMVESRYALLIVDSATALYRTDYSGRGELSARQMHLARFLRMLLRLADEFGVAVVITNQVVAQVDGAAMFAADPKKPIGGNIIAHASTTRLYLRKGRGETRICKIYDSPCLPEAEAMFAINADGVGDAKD
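Material: hRad51 filaments on single-stranded DNA; Reagent: Donor/quencher-labelled 47-bp dsDNA substrate; Compound: 10 µM final, single point; Schedule: 37 °C 15-min filament assembly, 30-min compound preincubation, 15-min exchange; Technique: FRET fluorescence, excitation 485 nm, emission 520 nm; Benchmarks: control wells and blank wells on each plate.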
PKD1 inh: inhibitors of human PKD1 kinase; PKD1 kinase fluorescence polarization assay; inhibition, % (test concentration not listed); actives 0.056% (n = 200,000); in the data active = inhibition above about 50%
ROMK hit retest: retested hit modulating human ROMK potassium channel; actives 54% (n = 3,000); normalized thallium flux (F/F0 slope) at 10 µM; shares compounds with ROMK primary; ROMK thallium flux, fluorescence ratio; stronger effect = lower value;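 active = Flux at 10 µM at least 3 SD below or above vehicle control mean in one or both replicates; inconclusive = no clear call, values can overlap the other calls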
The depositor's hits bear a star; u = inconclusive; x = no result shown. The list is not random: actives were taken first. Their share in the collection is about 3%.

SMILES	Cl transport mod	ROMK primary	Rad51 HR inh	PKD1 inh	ROMK hit retest
COc1ccc(-c2cc(-c3nnc(COC(=O)CC4CC5CCC4C5)o3)c3ccccc3n2)cc1OC (stereo not given)	-0.14	-0.94	19	13	x
N#Cc1ccc(COC(=O)c2ccc(N3CCCC3)c([N+](=O)[O-])c2)cc1	-0.78	x	3	-2	x
O=C(COC(=O)CNC(=O)c1cccc([N+](=O)[O-])c1)NCc1ccco1	-0.41	-0.14	-9	0	x
O=C(Cc1c(F)cccc1Cl)Nc1ccc(S(=O)(=O)NCC2CCCO2)cc1 (stereo not given)	0.066	-0.5	-2	5	x
COc1ccc(NS(=O)(=O)c2ccc(-n3nnc4ccccc43)c([N+](=O)[O-])c2)cc1	0.97	x	-1	-10	x
Cc1oc(-c2cc(F)ccc2F)nc1CN(C)Cc1ccc2nccnc2c1	0.7	x	-2	-1	x
Nc1[nH]n(-c2ccccc2)c(=O)c1N=Nc1ccc2c(c1)OCO2	1.4	x	-12	x	0.086
O=C(CSc1ncc(-c2ccccc2)n1C1CCCC1)N1CCc2ccccc21	x	-2.7*	-1	-7	u
CCOC(=O)C1(CCOc2ccccc2)CCN(Cc2ccc(C)o2)CC1	0.0053	-4.5*	-31	-9	0.067*
COc1ccc(CCNc2oc(COc3ccccc3Cl)nc2C#N)cc1OC	-2.9	x	-6	-13	0.067*
Cc1cc(-c2csc(NC(=O)c3cc4ccccc4o3)n2)c(C)n1C	0.72	x	-1	-13	u
Cc1nn(C)c(C)c1NC(=O)CC12CC3CC(CC(C3)C1)C2	0.26	x	-6	7	x
CC(C)(CC(=O)O)CC(=O)Nc1cc(C(F)(F)F)cc(C(F)(F)F)c1	-1.8	x	x	x	x
CC(C)NC(=S)N/N=C1\CCCCc2ccccc21	2.7	0.053	-6	-9	x
CCCn1nnnc1NC(=O)COc1ccc(CC)cc1	0.027	x	9	-6	x
CCOC(=O)C1CCCN(C(=S)Nc2cccc(Cl)c2)C1 (stereo not given)	0.14	x	-2	-4	x
Cc1ccccc1C=Nc1ccccc1C(N)=O	0.013	2.8*	-24	4	0.087
Cc1nnc(Sc2cc(NCCO)c([N+](=O)[O-])c3nonc23)s1	-0.84	-7.2*	22	1	0.057*
Cc1cc(C(C)(C)C)cc(S(=O)(=O)Nc2cccc(C(=O)O)c2)c1C	x	4.7*	-4	-5	0.079
O=C(CCl)NC(Cc1ccccc1)c1ccccc1 (stereo not given)	0.78	-0.4	1	9	0.087
CCn1c(/C=C/N(C(C)=O)c2ccccc2)[n+](CCCS(=O)(=O)[O-])c2cc(Cl)c(Cl)cc21	x	0.61	-4	0	x
O=C(Nc1nc(-c2ccc(Cl)s2)cs1)c1cccs1	-0.34	x	3	-7	x
Cc1cc(C)nc(/N=C(\N)Nc2ccccc2-c2ccccc2)n1	-0.084	-4.8*	11	0	0.053*
O=C(OCC#CCSc1nnc(-c2cccc3ccccc23)o1)c1ccco1	x	x	-9	-10	x
COc1ccc(N2CCN(C3CC(=O)N(Cc4ccccc4)C3=O)CC2)cc1 (stereo not given)	0.066	0.02	-3	-2	x
SMILES	Cl transport mod	ROMK primary	Rad51 HR inh	PKD1 inh	ROMK hit retest
CCC1N=C(SC)NC(C)=C1C(=O)c1ccccc1 (stereo not given)	0.093	0.046	1	-10	x
O=C(N/N=C/c1ccsc1)c1cc(-c2ccncc2)nc2ccccc12	-0.0056	3*	19	-13	0.081
COc1ccc(N2CCN(C(=O)c3cc(N4C(=O)C5C6CCC(C6)C5C4=O)ccc3Cl)CC2)cc1 (stereo not given)	0.037	-2.3	11	-1	x
O=S(=O)(Nc1cc(Sc2ncn[nH]2)c(O)c2ccccc12)c1ccccc1	-1.3	-4.3*	1	2	0.046*
O=C(O)C1CCc2sc3[nH]c(=S)n(-c4ccccc4)c(=O)c3c21 (stereo not given)	-0.023	x	3	x	x
COC(=O)c1ccc(NC(=O)c2sc3nc(-c4ccccc4)cn3c2C)cc1	-0.82	x	x	5	u
Cc1ccc(SCCNC(=S)Nc2ccc(C)c(C)c2)cc1	-0.2	x	-11	-5	x
CC1=NN(c2ccccc2)C(=O)C1N=Nc1ccccc1 (stereo not given)	2.9	0.66	-5	1	x
Cn1c(=O)c2[nH]c(-c3ccccc3Cl)c(O)c2n(C)c1=O	-0.34	-3.9*	-17	-3	0.063*
Cc1nn(C(C)C(=O)NCc2ccco2)c(C)c1[N+](=O)[O-] (stereo not given)	-0.14	x	-2	3	0.071
CCCNC(=O)c1ccccc1NC(=O)c1ccccc1N(C)S(C)(=O)=O	0.99	0.56	-2	-4	x
COc1ccc(/C=N/OC(=O)c2ccc(Cl)cc2)c(Cl)c1OC	0.018	x	-4	x	x
Cc1ccc(C(NC(=O)C(C)C)c2cc([N+](=O)[O-])c3cccnc3c2O)cc1 (stereo not given)	-0.32	3.3*	-32	-4	0.081
Cc1cccc(OCc2n(CC(=O)OC3CC(C)CCC3C(C)C)c3ccccc3[n+]2C)c1 (stereo not given)	0.91	-6.2*	14	-6	0.037*
COCCCNC(=O)C1CCC(CNS(=O)(=O)c2ccc(Cl)cc2)CC1 (stereo not given)	-0.073	x	29	6	0.086
N#Cc1c(NC(=O)C2CC=CCC2C(=O)O)sc2c1CCCCCC2 (stereo not given)	0.0085	x	9	-6	x
Oc1c(CN2CCCCC2)cc(COCc2ccccc2)c2cccnc12	x	-4.5*	0	-8	0.07
CC(OC(=O)c1ccncc1)C(=O)Nc1cc(S(=O)(=O)N2CCCCC2)ccc1Cl (stereo not given)	-0.024	-4.8*	x	7	0.068*
N#CC1=C(N)N(c2ccccc2)C(c2ccccc2)C1(C#N)C#N (stereo not given)	0.53	-3*	6	-5	0.055*
O=C(Nc1ccc(F)cc1)c1nn(-c2ccccc2)c(=O)cc1Cl	-2.6	-3.3*	-24	-3	0.066*
CCOc1cc(C)c(S(=O)(=O)NC2CC(C)(C)NC(C)(C)C2)cc1C	-0.55	-3.5*	6	-7	0.066*
COc1ccccc1N1CCN(CCNC(=O)Nc2cccc(C)c2C)CC1	-2.3	-2.8*	x	10	0.059*
CC1CCC(C(C)C)C(OC(=O)Cn2c(-c3ccc(F)cc3)[n+](C)c3ccccc32)C1 (stereo not given)	-1.3	-5*	6	2	0.047*
Cn1c(CNC(=O)OC(C)(C)C)nnc1SCC(=O)N1CCOCC1	0.07	-0.1	-6	x	x
COc1cc(OC)cc(-c2nc3ccccc3c(=O)n2OC(=O)c2ccc(Br)cc2)c1	-0.6	0.33	3	12	x
SMILES	Cl transport mod	ROMK primary	Rad51 HR inh	PKD1 inh	ROMK hit retest
CN1CCN(C(=O)/C(C#N)=C/c2ccc(F)cc2)CC1	-0.19	-2.7*	2	-5	0.047*
N#Cc1c(N)n(CCOC(=O)c2cccc(Br)c2)c2nc3ccccc3nc12	0.52	-1.4	-9	-3	0.089
COC(=O)C1=C(N)c2c(F)cccc2C1(C#N)c1ccc(F)cc1 (stereo not given)	-0.21	0.015	0	-7	x
Cc1cc(SCC(=O)c2cccs2)nc2ccccc12	-0.58	x	4	0	x
Cc1cccc(OCC(O)CN2CC3(C)CC2CC(C)(C)C3)c1 (stereo not given)	0.057	-1.1	12	1	x
CN(C)S(=O)(=O)c1ccc(C(=O)Nc2nnc(-c3ccco3)o2)cc1	-0.18	x	3	-3	x
